Test results taken from ChEMBL document CHEMBL5584325, “Discovery of novel coumarin triazolyl and phenoxyphenyl triazolyl derivatives targeting amyloid beta aggregation-mediated oxidative stress and neuroinflammation for enhanced neuroprotection” (RSC Med Chem, 2024).
Activity calls are given as the source filed them. The calls are words filed in the database; no cut-off is given here.

Tests used:
[1] = Octanol/water partition coefficient, log P of the compound incubated for 2 hrs under shaking condition by HPLC analysis; type: physicochemical
How it was run: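 Shake-flask log P: 10 mM stock (DMSO, or octanol for highly lipophilic compounds) partitioned between mutually saturated octanol and water at three phase ratios. Shaken 2 h at 25 ± 1 °C, phases separated, each phase quantified by C18 HPLC-UV. Mobile phase 0.1% formic acid:methanol 40:60; log P averaged over the three ratios.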

BV-2 [2] = assay: Neuroprotective activity in amyloid beta (1 to 42)-induced inflammation in mouse BV-2 cells assessed as change in IL-6 mRNA expression at 10 uM measured after 24 hrs by SYBR green staining based qRT-PCR analysis; type: functional, cell-based
[3] = Induction of ROS generation in mouse BV-2 cells at 10 uM measured after 24 hrs by DCFH-DA staining based fluorescence assay; type: toxicity, cell-based; settings: bv-2, 24 h
How it was run: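 BV-2 cells seeded overnight at 1 × 10^4/well, compound alone (no Aβ). Cells loaded with 20 μM (final) DCFH-DA for 30 min at 37 °C, washed, then given conditioned medium for 24 h. Fluorescence read at ex […] nm. Expressed as % of control; n = 3 in triplicate, one-way ANOVA with LSD.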

BV-2 [4] = assay: Neuroprotective activity in amyloid beta (1 to 42)-induced cytotoxicity in mouse BV-2 cells assessed as cell viability at 10 uM measured after 24 hrs by MTT assay (reference value: 54.96 +/- 1.12%); type: functional; settings: read-out: Activity
SH-SY5Y = assay: Neuroprotective activity against human SH-SY5Y cells co-cultured with 10 uM compound pretreated BV-2 cells exposed to amyloid beta (1 to 42) assessed as cell viability measured after 24 hrs by MTT assay (reference value: 80.62 +/- 0.86%); type: functional; settings: read-out: Activity
BV-2 [5] = assay: Cytotoxicity against mouse BV-2 cells assessed as reduction in cell viability at 10 uM measured after 24 hrs by MTT assay; type: toxicity, cell-based; settings: bv-2, 24 h
How it was run: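 BV-2 microglia grown in DMEM with 10% FBS, HEPES and Glutamax at 37 °C, 5% CO2, seeded overnight at 1 × 10^4 cells/well. Compound alone at 0–200 μM (range extended lower where needed) for 24 h. MTT 2 h at 37 °C, formazan dissolved in DMSO, A570 read. Used to pick non-toxic concentrations.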

BV-2 [6] = assay: Neuroprotective activity in amyloid beta (1 to 42)-induced inflammation in mouse BV-2 cells assessed as IL-1beta mRNA expression at 10 uM measured after 24 hrs by SYBR green staining based qRT-PCR analysis (reference value: 1.53 +/- 0.13%); type: functional
BV-2 [7] = assay: Neuroprotective activity in amyloid beta (1 to 42)-induced inflammation in mouse BV-2 cells assessed as TNFalpha mRNA expression at 10 uM measured after 24 hrs by SYBR green staining based qRT-PCR analysis (reference value: 1.73 +/- 0.22%); type: functional
BV-2 [8] = assay: Neuroprotective activity in amyloid beta (1 to 42)-induced oxidative stress in mouse BV-2 cells assessed as intracellular ROS level at 10 uM measured after 24 hrs by DCFH-DA staining based fluorescence assay (reference value: 150.91 +/- 0.49%); type: functional
[9] = target: T1, Amyloid-beta precursor protein (Homo sapiens, UniProt P05067); assay: Inhibition of amyloid beta (1 to 42) (unknown origin) aggregation incubated for 48 hrs by ThioflavinT staining based fluorescence assay
T1 sequence (P05067 whole entry): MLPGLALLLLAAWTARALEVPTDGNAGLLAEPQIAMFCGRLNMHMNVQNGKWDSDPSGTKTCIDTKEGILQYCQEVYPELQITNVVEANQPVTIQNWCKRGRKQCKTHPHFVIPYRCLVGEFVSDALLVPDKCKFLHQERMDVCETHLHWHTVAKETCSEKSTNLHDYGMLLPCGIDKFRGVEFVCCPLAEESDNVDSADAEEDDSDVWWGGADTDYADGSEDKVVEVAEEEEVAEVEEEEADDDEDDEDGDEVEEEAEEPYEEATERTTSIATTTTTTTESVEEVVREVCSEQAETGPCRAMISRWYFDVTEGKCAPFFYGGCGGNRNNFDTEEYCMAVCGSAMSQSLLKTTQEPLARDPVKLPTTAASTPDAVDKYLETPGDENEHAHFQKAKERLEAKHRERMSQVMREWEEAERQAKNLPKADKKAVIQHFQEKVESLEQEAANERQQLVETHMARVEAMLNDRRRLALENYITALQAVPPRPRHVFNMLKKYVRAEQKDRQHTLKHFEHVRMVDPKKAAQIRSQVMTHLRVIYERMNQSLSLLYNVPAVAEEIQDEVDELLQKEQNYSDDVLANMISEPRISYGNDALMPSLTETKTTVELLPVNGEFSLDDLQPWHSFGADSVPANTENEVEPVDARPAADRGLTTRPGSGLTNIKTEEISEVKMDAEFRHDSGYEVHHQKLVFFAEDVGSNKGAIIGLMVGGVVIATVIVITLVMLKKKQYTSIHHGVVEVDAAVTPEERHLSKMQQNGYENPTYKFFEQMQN

[10] = target: T1, Amyloid-beta precursor protein; assay: Inhibition of amyloid beta (1 to 42) (unknown origin) aggregation at 100 uM incubated for 48 hrs by ThioflavinT staining based fluorescence assay relative to control
How it was run: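 Compound in DMSO (1 μl of a 1 mM solution) mixed with 9 μl of 25 μM Aβ1–42 in Tris pH 7.4. Incubated 48 h at 37 °C without agitation, then 200 μl of 5 μM ThT added. Fluorescence read at ex 446/em 500 nm; % inhibition vs DMSO control, solvent blank subtracted.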

[11] = target: T1, Amyloid-beta precursor protein; assay: Inhibition of amyloid beta (1 to 42) aggregation in mouse BV-2 cells exposed to amyloid-beta (1 to 42) (unknown origin) at 10 uM measured after 24 to 48 hrs by thioflavin T staining based fluorescence assay; type: cell-based; settings: time 24-48 hrs

- logP at 2 h [1]: 4.92
- IC50 [9]: 14.1 µM
- inhibition [10]: > 50%
- inhibition [11]: Active
Compound: COc1cc(/C=C/C(=O)OCc2cn(-c3ccc(Oc4ccccc4)cc3)nn2)ccc1O
- Activity (BV-2 [2]): inactive
- Activity [3]: Non-Toxic
- viability at 10 µM (BV-2 [4]): 62.9%
- viability at 10 µM (SH-SY5Y): 87.2%
- Activity (BV-2 [5]): Non-Toxic
- Activity (BV-2 [6]): 8.29%
- Activity (BV-2 [7]): 1.19%
- Activity (BV-2 [8]): 105.68%
